Records with an inconclusive call do not appear.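 How the source made its calls, unless noted: active means viability at or below 27.92% in each of two runs, the all-compound median minus 4 SD; inconclusive means no clear call, values can overlap the other calls; inactive means the rest.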
Tests used:
[1] = OD615 S. cerevisiae growth inhibition, permissive medium, pilot counter-assay, permissive growth control for S. cerevisiae lifespan shortening project (AID 705;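 active means growth inhibition above 25% in both replicates, a cutoff set 3 SD above the mean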); settings: OD615, 24 h, at 10 µM, hits give high values
How it was run: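 System – S. cerevisiae with engineered DeaD lifespan system · Buffer or medium – SC raffinose/galactose permissive medium · Schedule – cells pre-grown 4 h, then 24 h compound exposure, 30 °C humidified · Technique – culture turbidity as optical density at 615 nm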

[2] = Restrictive medium S. cerevisiae growth inhibition, OD615, pilot screen of yeast lifespan reduction project, restrictive growth control (AID 706;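 active means growth inhibition above a set limit, 3 SD over mean compound inhibition, in both replicates, cut at about 43% in these data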;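 further: modified DeaD lifespan yeast strain shifted to restrictive glucose medium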); settings: OD615, 48 h, at 10 µM, hits give high values
How it was run: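 Material: engineered S. cerevisiae DeaD strain / Medium: glucose-based CSMM-D restrictive medium / Compound: single dose of 10 µM compound final, 0.25% DMSO / Timing: 4 h pre-incubation, 48 h exposure at 30 °C / Technique: OD615 absorbance reading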

[3] = viability gain of MRP-1-high H69AR cells under doxorubicin, pilot screen, MRP-1 activator project, CellTiter-Glo, duplicate (AID 807;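 active means viability increase at or above a cutoff of the median across tested compounds plus 3 SD, cut at about 8.5% in these data, passing the limit was not always enough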;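 further: compound pretreatment 18-22 h then 72 h combined with doxorubicin; 0% = doxorubicin alone and 100% = vehicle without doxorubicin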); settings: H69AR viability with doxorubicin, CellTiter-Glo luminescence; at 10 µM; hits give high values
[4] = growth suppression of beta-catenin knockout HCT116, pilot screen, human colon tumor cells (AID 823;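 active means cell viability at or below a set limit in both duplicate runs, the limit being the all-compound median minus 4 SD, cut at about 23% in these data, passing the limit was not always enough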;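 further: 0% = wells killed by 20 µM Hyamine and 100% = untreated DMSO cell wells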); settings: CellTiter-Glo, 60 h, at 10 µM, hits give low values
[5] = growth suppression of PTEN-deleted HCT116, pilot screen, cell-based, HCT116 clonal line, CellTiter-Glo (AID 824); settings: 60 h, at 10 µM, hits give low values;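 further: 0% = 20 µM Hyamine control and 100% = vehicle cell control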
[6] = inhibitors of the yeast RAM network, pilot screen, dse1pr::URA3 reporter, 5-FOA selection (AID 869;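 active means inhibition over a set limit, the all-compound mean plus 3 SD, in both replicate runs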;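 further: 0% = DMSO wells with no growth and 100% = 10 µM 1-NA-PP1 with full growth; RAM network block rescues cells from 5-FOA so hits raise OD615 growth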); settings: S. cerevisiae dse1pr::URA3 5-FOA growth, OD615, 2 d; at 10 µM; hits give high values; strain carries analog-sensitive mutant Cbk1 kinase
[7] = RAM signaling pathway blockade in yeast – S. cerevisiae, Pdr1DBD-CYC8 efflux-inhibited sensitized strain, primary screen (AID 1298;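 active means RAM network inhibition above 8.4% in each of two replicates, 3 SD over the compound average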;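 further: 0% = DMSO untreated cells without growth and 100% = 10 µM 1-NA-PP1 full growth; higher means more yeast growth rescued from 5-FOA killing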); settings: S. cerevisiae cbk1-as DSE1-URA3 strain, 5-FOA growth OD615, 2 d; at 50 µM; hits give high values

COc1ccc(OC)c(C2C(C(=O)Nc3ccccc3OC)=C(C)Nc3nc(CCCO)nn32)c1 (stereo unspecified)
inactive: growth inhibition [1] 4.07% | growth inhibition [2] -1.39% | viability increase [3] -2.08% | viability [4] 98.9% | viability [5] 96.8% | inhibition [6] 3.86% | RAM network inhibition [7] 4.26%

COc1ccc(C(=O)Nc2c(N)nc(SCC(=O)N3CCCCCC3)[nH]c2=O)cc1OC
inactive: growth inhibition [1] -2.35% | growth inhibition [2] -3.33% | viability increase [3] -0.26% | viability [4] 96.8% | viability [5] 102% | inhibition [6] 1.97% | RAM network inhibition [7] 5.94%

CCC(Sc1nc2ccccc2[nH]1)C(=O)Nc1cc(C)on1 (stereo unspecified)
inactive: growth inhibition [1] -13% | growth inhibition [2] -17.9% | viability increase [3] 1.02% | viability [4] 100% | viability [5] 101% | inhibition [6] 1.1% | RAM network inhibition [7] -0.37%

C=CCSc1nnc(Cn2c(=O)sc3ccccc32)n1C
inactive: growth inhibition [1] -5.41% | growth inhibition [2] -8.71% | viability increase [3] -0.84% | viability [4] 108% | viability [5] 104% | inhibition [6] -0.685% | RAM network inhibition [7] 0.31%

COc1cccc(C2CC(c3ccccc3)Nc3nc(N)nn32)c1 (stereo unspecified)
inactive: growth inhibition [1] -2.81% | growth inhibition [2] 7.94% | viability increase [3] 0.44% | viability [4] 94.9% | viability [5] 93.5% | inhibition [6] 1.83% | RAM network inhibition [7] 3.16%

CC1(C)Cc2ccccc2-c2nc(NCCO)n(-c3ccccc3)c(=O)c21
inactive: growth inhibition [1] -7.5% | growth inhibition [2] -15.2% | viability increase [3] -2.92% | viability [4] 84.8% | viability [5] 83% | inhibition [6] -0.14% | RAM network inhibition [7] 3.93%

CCOc1cc2c(cc1OCC)C(c1ccc(O)c(OC)c1)NCC2 (stereo unspecified)
inactive: growth inhibition [1] -5.95% | growth inhibition [2] -11.5% | viability increase [3] -3.12% | viability [4] 75.3% | viability [5] 81.6% | inhibition [6] 2.12% | RAM network inhibition [7] 1.63%

O=C(O)C1CCCCN1S(=O)(=O)c1ccc(Cl)s1 (stereo unspecified)
inactive: growth inhibition [1] -2.17% | growth inhibition [2] 1.02% | viability increase [3] -1.27% | viability [4] 101% | viability [5] 97.3% | inhibition [6] 0.505% | RAM network inhibition [7] -0.42%

Cc1cccc(C2Nc3ccccc3C(=O)N2c2ccccc2)n1 (stereo unspecified)
inactive: growth inhibition [1] -13.9% | growth inhibition [2] -8.88% | viability increase [3] -2.08% | viability [4] 94.1% | viability [5] 101% | inhibition [6] 2.28% | RAM network inhibition [7] 2.46%

CCOC(=O)C1=C(C)NC(=O)NC1c1ccc(N(CC)CC)cc1 (stereo unspecified)
inactive: growth inhibition [1] -11.1% | growth inhibition [2] -3.54% | viability increase [3] -1.3% | viability [4] 97.5% | viability [5] 99.3% | inhibition [6] 1.44% | RAM network inhibition [7] 1.67%

CC1(C)C(=O)OC(C(=O)c2ccccc2)C(C)(C)C1=O (stereo unspecified)
inactive: growth inhibition [1] -7.95% | growth inhibition [2] -6.81% | viability increase [3] 0.07% | viability [4] 105% | viability [5] 94.8% | inhibition [6] 0.83% | RAM network inhibition [7] 2.22%

COc1ccc(OC)c(N(CC(=O)NCc2ccccn2)S(C)(=O)=O)c1
inactive: growth inhibition [1] -0.79% | growth inhibition [2] -6.94% | viability increase [3] -2.27% | viability [4] 98.1% | viability [5] 96.3% | inhibition [6] 1.44% | RAM network inhibition [7] 0.46%

CCOc1cc(N2CCOCC2)c(OCC)cc1NC(=O)c1cc(-c2ccco2)nc2ccccc12
inactive: growth inhibition [1] 1.62% | growth inhibition [2] -4.63% | viability increase [3] -5.6% | viability [4] 65.4% | viability [5] 60.8% | inhibition [6] 0.475% | RAM network inhibition [7] 6.51%

O=C(NCCC1=CCCCC1)c1ccc2c(=O)n3c(nc2c1)CCCCC3
inactive: growth inhibition [1] -10.1% | growth inhibition [2] -2.77% | viability increase [3] -1.07% | viability [4] 89.6% | viability [5] 97.8% | inhibition [6] -0.66% | RAM network inhibition [7] 0.26%

COC(=O)c1cc(COc2ccc3oc(C)c(C(=O)OC)c3c2)c(C)o1
inactive: growth inhibition [1] 4.47% | growth inhibition [2] -14.8% | viability increase [3] 0.77% | viability [4] 74.4% | viability [5] 74.5% | inhibition [6] 2.19% | RAM network inhibition [7] 3.15%

O=C1c2oc3ccccc3c(=O)c2C(c2cccc(O)c2)N1c1ccccn1 (stereo unspecified)
inactive: growth inhibition [1] -7.62% | growth inhibition [2] -6.25% | viability increase [3] -0.37% | viability [4] 82.2% | viability [5] 79.6% | inhibition [6] 1.85% | RAM network inhibition [7] -0.1%

COC(=O)c1c(NC(=O)C2CC2)sc2c1CCN(C(C)=O)C2
inactive: growth inhibition [1] -10.8% | growth inhibition [2] -31.3% | viability increase [3] -0.44% | viability [4] 105% | viability [5] 91.6% | inhibition [6] 1.98% | RAM network inhibition [7] -1.38%

Cc1ccc(C)c2[nH]c(=O)c(CCNC(=O)C(C)C)cc12
inactive: growth inhibition [1] -14.5% | growth inhibition [2] -18.6% | viability increase [3] -0.31% | viability [4] 102% | viability [5] 104% | inhibition [6] 1.83% | RAM network inhibition [7] 2.82%

Reference: PubChem BioAssay
